# Tn7 DDE FP – DD(E)-Tn7 binding inhibition, primary FP screen; P02675; FP displacement of FITC-Tn7 peptide from fibrin DD(E); 0% = median of compound wells per plate; inhibition, % at 8.3 µM; hit rate 0.13% among 370,000; AID 720508;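 active means inhibition above the mean of compounds falling within the control limits plus 3 SD of them, cut at about 14% in these data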;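 further: 0% = plate median of compound wells and 100% = 10 µM Aha-Tn7 peptide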
#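 Assay system: human fibrin DD(E). Input: DD(E) 2 µM final. Medium: Tris buffer with calcium and detergent, pH 7.8. Compound dosing: single point at 8.3 µM. Timing: 10 min plus 3 h, room temperature. Technique: fluorescence polarization of the labelled Tn7 tracer. Read-out: percent inhibition. Replicates: singlicate testing.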
# DDE Tn6 FP inh – DD(E)-Tn6 binding inhibition, primary FP screen | AID 720509 | Fibrin DD(E) TRITC-Tn6 fluorescence polarization displacement | inhibition, % at 8.3 µM | hit rate 0.21% among 370,000;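 active means inhibition above a per-campaign cutoff: mean of compounds within control limits plus 3 SD, cut at about 15% in these data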;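 further: 0% = median of all compound wells on the plate and 100% = blocking peptide control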
# DAGLB inh – blocks human DAGLB lipase activity; Q8NCG7; inhibition, % at 5.17 µM; AID 504411; HEK293T DAGLB membrane lysate, EnzChek fluorogenic substrate; hit rate 0.059% among 340,000; in the data active means inhibition above about 34%;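 further: 0% = enzyme with vehicle and 100% = wells lacking enzyme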
# Target sequence (Q8NCG7 whole entry, looked up): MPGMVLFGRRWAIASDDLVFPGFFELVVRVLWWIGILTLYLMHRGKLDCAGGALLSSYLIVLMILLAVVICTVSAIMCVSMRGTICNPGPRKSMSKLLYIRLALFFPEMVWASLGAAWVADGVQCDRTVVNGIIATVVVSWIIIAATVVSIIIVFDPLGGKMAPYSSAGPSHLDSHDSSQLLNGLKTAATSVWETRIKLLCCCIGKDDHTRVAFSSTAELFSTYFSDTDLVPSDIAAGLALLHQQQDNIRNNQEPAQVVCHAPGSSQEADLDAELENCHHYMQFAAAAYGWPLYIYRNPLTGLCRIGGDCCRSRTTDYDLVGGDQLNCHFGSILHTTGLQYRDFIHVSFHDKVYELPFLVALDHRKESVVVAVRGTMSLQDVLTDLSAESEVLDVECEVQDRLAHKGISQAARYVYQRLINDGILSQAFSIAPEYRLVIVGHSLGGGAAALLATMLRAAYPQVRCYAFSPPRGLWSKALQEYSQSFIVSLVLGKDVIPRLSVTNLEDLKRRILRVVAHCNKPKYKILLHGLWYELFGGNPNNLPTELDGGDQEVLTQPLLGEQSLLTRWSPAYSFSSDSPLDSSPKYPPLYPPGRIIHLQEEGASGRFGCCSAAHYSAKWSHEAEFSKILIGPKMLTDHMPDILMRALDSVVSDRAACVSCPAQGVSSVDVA
# H9c2 protect – protects H9c2 cardiomyocytes from peroxide injury | H2O2 injury protection, ATPLite, 2 h | AID 588492 | protection from H2O2 cell death, % at 20 µM | hit rate 0.63% among 360,000;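 active means compounds giving at least 50% protection of heart cells from peroxide-induced death in the single-dose screen, raw or plate-pattern-corrected value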;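 further: 0% = DMSO wells with peroxide and 100% = DMSO wells without peroxide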
# H9c2 TAG inh – inhibitors of triacylglycerol accumulation; H9c2 cells, Nile Red lipid (TAG) fluorescence; cells loaded with 200 µM oleic acid; inhibition, % at 12.5 µM; hit rate 0.66% among 230,000; AID 651582;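 active means pattern-corrected inhibition of lipid staining of at least 50% with the nuclear-stain viability signal not falling by more than 50%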;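 further: 0% = DMSO wells and 100% = triacsin C control wells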
# MT1-MMP act inh – inhibitors of human MT1-MMP activation. P50281. HT1080 RFP-PRO-GFP cells, GFP/RFP ratio fluorescence, overnight; percent of plate control window, DMSO zero. GFP/RFP ratio change, % at 20 µM. hit rate 0.061% among 360,000;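 active means GFP/RFP ratio change of at least 30% with cell ATP level not reduced by more than half and red fluorescence within 50% of control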
#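 Assay system: HT1080 RFP-PRO-GFP cells. Benchmarks: DMSO vehicle wells and RFP-L50D-GFP reporter cell wells. Times: overnight cell settling, then overnight compound exposure, 37 °C, 5% CO2. Compound: 20 µM single dose, 1% DMSO. Read-out basis: GFP/RFP fluorescence ratio.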
# Numbers without * were called inactive; x = not tested or not shown. Most compounds without a hit are left out; they make up all but 1.4% or so of the library.
SMILES,Tn7 DDE FP,DDE Tn6 FP inh,DAGLB inh,H9c2 protect,H9c2 TAG inh,MT1-MMP act inh
Cc1ccccc1N=Nc1ccc(O)c2ncccc12,-5,-4,2,38,86*,0
COc1cc(/C=C/C(=O)N2CCC=CC2=O)cc(OC)c1OC,-6,-5,-2,-12,62*,0
CC(OC(=O)Cn1[nH]c(=O)c2ccccc2c1=O)C(=O)Nc1ccc(F)cc1Cl (centres undefined),-4,-1,3,67*,-22,-2
CC(=NCCCn1ccnc1)c1c(-c2ccccc2)[nH]n(-c2nc3ccccc3s2)c1=O,0,6,3,59*,-19,-1
Cc1ccc(CNC(=O)CCc2nc3ccccc3c(=O)[nH]2)cc1,-2,0,1,51*,-21,-2
CC(C)n1c(SCC(=O)Nc2ccccc2N2CCOCC2)nc2c1c(=O)n(C)c(=O)n2C,2,-4,-1,34,-3,-2
Cc1cc(C2CCCCC2)n(O)c(=O)c1,-5,2,-4,69*,16,1
CCn1c(=O)n(CC(=O)N2CCN(c3ccc(F)cc3)CC2)c(=O)c2ccccc21,3,1,x,x,x,x
Cn1c(=O)c(N)c2c3c(c(Br)ccc31)C(=O)c1ccccc1-2,-6,16*,-98,21,-22,-138
CC1CCN(c2ccc(C(=O)O)cc2NS(=O)(=O)c2ccc(Cl)s2)CC1,2,1,x,x,x,x
O=C(NCC(c1ccccc1)c1ccccc1)[C@H](Cc1c[nH]c2ccccc12)NC1(C(=O)NC2CCCCC2)CCCC1,-7,3,x,x,x,x
COc1ccc(C2C(C(=O)N3CCCCC3C)CC(=O)N2c2ccc(OC)cc2)cc1 (centres undefined),0,7,x,x,x,x
CN(C)S(=O)(=O)c1ccc(Cl)c(C(=O)Nc2nc3ccccc3[nH]2)c1,-9,2,-1,-3,14,-1
CCCCCCCCN1C(=O)[C@@H](CC(=O)N2CCOCC2)C[C@@]2(C(=O)OC)C1=C[C@H](COCc1ccccc1)O[C@@H]2C,1,5,x,x,x,x
COC1=C[C@H](C(=O)NCc2ccc(Br)cc2)[C@H](C)[C@@H](c2ccccc2)CC1=O,-7,-5,x,x,x,x
COc1cc(/C=N/n2nnnc2Nc2ccccc2)cc(OC)c1OC,x,x,-3,85*,x,9
COC(=O)[C@]12C[C@H](CC(=O)N3CCCC3)C(=O)N(Cc3cccc4ccccc34)C1=C[C@H](C(C)C)O[C@@H]2C1CC1,0,7,x,x,x,x
Cc1ccc(C)c(NC(=O)C(Sc2ncnc3ccccc23)c2ccccc2)c1 (centres undefined),x,x,0,55*,x,-4
O=C(CC(C(=O)c1ccccc1)c1ccccc1)c1ccccc1 (centres undefined),-4,-6,-10,56*,-8,-2
CN(Cc1ccccc1)C(=O)OCc1cn(Cc2cc(F)cc(F)c2)nn1,-1,4,x,x,x,x
CC(C)(C)C(=O)Cn1ncc(N2CCCC2)c(Br)c1=O,-2,-2,1,10,6,6
O=C(O)c1ccc(N=Cc2c(O)ccc3oc4c(c23)CCCC4)cc1,-6,1,1,62*,7,-13
CCOc1ccc(C=NNc2ccc(S(=O)(=O)Nc3ccccc3C(=O)O)cc2[N+](=O)[O-])cc1,x,x,18,0,10,18
CCCCn1c(SCC(=O)c2ccc(O)c(O)c2)nc2ccsc2c1=O,x,x,21,92*,5,1
N=c1c2c(-c3ccccc3)c(-c3ccccc3)oc2ncn1CCN1CCOCC1,-1,-3,2,28,-271,-4
SMILES,Tn7 DDE FP,DDE Tn6 FP inh,DAGLB inh,H9c2 protect,H9c2 TAG inh,MT1-MMP act inh
O=C(CCc1nc2ccccc2c(=O)[nH]1)NNC(=O)c1ccccc1Cl,13,8,-2,56*,3,-4
CC1CCCC(C)N1C(=O)COC(=O)c1n[nH]c(=O)c2ccccc12 (centres undefined),-4,-4,2,54*,-2,0
COc1ccc(OC)c(S(=O)(=O)N2CCC(c3cn4ccccc4n3)CC2)c1,2,0,x,x,x,x
Cc1ccc(/C=N/NC(=O)CNC(=O)COc2ccccc2)cc1,-3,-1,5,1,2,4
COc1cc(/C=N/NC(=O)c2ccc(CSc3nc4ccccc4[nH]3)cc2)ccc1O,-3,-20,x,52*,x,1
CCOC(=O)c1oc2cccc(O)c2c1C,-3,-2,-3,1,-7,-5
Oc1ccccc1/C=N/Nc1nc2ccccc2o1,-5,-1,3,8,63*,-3
CCOc1cccc(C=Nc2cc(C)cc(C)c2O)c1O,-7,1,7,93*,x,-7
Nc1c(C(=O)N/N=C/c2cccnc2)oc2nc(-c3ccco3)cc(-c3ccco3)c12,2,-13,x,77*,18,-11
c1coc(-c2nnc3sc(-c4cccs4)nn23)c1,4,10,4,53*,8,2
CCCc1nc2oc3c(NCCCN(C)C)ncnc3c2c2c1CCCC2,-1,6,x,-13,63*,2
CCOc1cc2[nH]c(=O)n(CCc3ccc(OC)c(OC)c3)c(=O)c2cc1OCC,2,-3,-2,5,59*,-4
CCN(CC)CCC(=O)N1C/C(=C/c2ccccc2)C(=O)/C(=C\c2ccccc2)C1,-2,2,-6,-16,50*,-3
O=C(Nc1ccc(C(O)(C(F)(F)F)C(F)(F)F)cc1)c1ccc(Cl)cc1,0,-2,x,x,x,x
COc1ccc(NC(=O)CCN2C(=O)c3ccccc3C2=O)c(OC)c1,0,-2,-2,2,x,1
Cc1ccc(C)c(NC(=O)C(Sc2nncn2C)c2ccccc2)c1 (centres undefined),7,4,0,-2,x,1
N#Cc1ccc(CC(=O)c2ccccc2)[nH]c1=O,-2,17*,3,2,-28,-29
O=C(Nc1nc(-c2cc(F)ccc2F)cs1)C1=NN(c2ccccc2)C(=O)CC1,4,5,-9,51*,7,-2
S=c1[nH]nc(-c2n[nH]c3c2CCC3)n1N=Cc1ccc(OCc2ccccc2)cc1,-1,5,x,x,x,x
CCOC(=O)[C@@]12CCCC=C1N(CCc1ccc(Cl)cc1)C(=O)[C@H]2CC(=O)NCCc1ccccc1OC,5,-9,x,x,x,x
Cc1cc(OCC(=O)N2CCOCC2)cc2oc(=O)c3ccccc3c12,6,6,-4,59*,-18,2
C[C@H]1COc2cc(Br)ccc2S(=O)(=O)N1Cc1cn(Cc2ccc(Cl)cc2)nn1,-5,0,x,x,x,x
COC(=O)c1cc2c(C)c(C)c3ccccn3c-2c1C(=O)OC,3,0,5,62*,-13,-30
